Test results taken from ChEMBL document CHEMBL1121551, “Amino acid and dipeptide derivatives of daunorubicin. 2. Cellular pharmacology and antitumor activity on L1210 leukemic cells in vitro and in vivo” (1980).

What was measured:
Mus musculus [1] = experiment: Chemotherapeutic activity was evaluated by measuring percent change in weight on day 8 at 60 mg/kg/day, sc; format: functional
Method in brief: (§1)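 Drugs were given iv on days 1 and 2 at the stated daily dose. Average tumor diameter was estimated daily with calipers, and body weight change was recorded on day 8. Results from several experiments are given as mean ± SD.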

Mus musculus [2] = experiment: Chemotherapeutic activity was evaluated by measuring number of survivors on day 30 / total number of mice at 50(mg/kg)/day, iv; 0/7; format: functional
Method in brief: (§2)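 Female DBA2 mice given 10^4 L1210 cells iv on day 0; cells harvested from a 6- to 8-day-old ascitic L1210 form. Drug given iv on days 1 and 2 at the stated daily dose. Read-outs are % increase in life span and the number of mice alive on day 30 over the total.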

Mus musculus [3] = experiment: Chemotherapeutic activity was evaluated by measuring number of survivors on day 30 / total number of mice at 66 mg/kg/day, sc; 0/9; format: functional
Mus musculus [4] = experiment: Chemotherapeutic activity was evaluated by measuring the percent increase in life span of female DBA2 mice intravenously inoculated with L1210 leukemia at 50(mg/kg)/day, iv; format: functional; method in brief: as §2
Mus musculus [5] = experiment: Percent increase in life span of female DBA2 mice subcutaneously inoculated with L1210 leukemia at 60 mg/kg/day, iv
Mus musculus [6] = experiment: Chemotherapeutic activity was evaluated by measuring mean tumor diameter on day 8 at 66 mg/kg/day, iv
Mus musculus [7] = experiment: Chemotherapeutic activity was evaluated by measuring mean tumor diameter on day 8 at 60 mg/kg/day, iv
Mus musculus [8] = experiment: Chemotherapeutic activity was evaluated by measuring percent change in weight on day 8 at 50(mg/kg)/day, iv; format: functional
Method in brief: (§3)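 Female DBA2 mice were inoculated iv on day 0 with 10^4 L1210 leukemic cells. Drugs were given iv on days 1 and 2 at the stated daily dose. Percent body weight change was recorded on day 8, and weight loss served as the index of general toxicity.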

Mus musculus [9] = experiment: Percent increase in life span of female DBA2 mice subcutaneously inoculated with L1210 leukemia at 66 mg/kg/day, iv
Mus musculus [10] = experiment: Chemotherapeutic activity was evaluated by measuring number of survivors on day 30 / total number of mice at 60 mg/kg/day, sc; 0/18; format: functional
Mus musculus [11] = experiment: Chemotherapeutic activity was evaluated by measuring mean tumor diameter on day 12 at 66 mg/kg/day, iv
Mus musculus [12] = experiment: Chemotherapeutic activity was evaluated by measuring percent change in weight on day 8 at 66 mg/kg/day, sc; format: functional; method in brief: as §1
Mus musculus [13] = experiment: Chemotherapeutic activity was evaluated by measuring percent change in weight on day 8 at 12(mg/kg)/day, iv; format: functional; method in brief: as §3
Mus musculus [14] = experiment: Chemotherapeutic activity was evaluated by measuring mean tumor diameter on day 12 at 10 mg/kg/day, iv
Mus musculus [15] = experiment: Chemotherapeutic activity was evaluated by measuring the percent increase in life span of female DBA2 mice subcutaneously inoculated with L1210 leukemia at 12(mg/kg)/day, sc; format: functional
Mus musculus [16] = experiment: Chemotherapeutic activity was evaluated by measuring percent change in weight on day 8 at 11 mg/kg/day, sc; format: functional; method in brief: as §1
Mus musculus [17] = experiment: Chemotherapeutic activity was evaluated by measuring mean tumor diameter on day 12 at 12(mg/kg)/day, sc; format: functional
Mus musculus [18] = experiment: Chemotherapeutic activity was evaluated by measuring number of survivors on day 30 / total number of mice at 11 mg/kg/day, iv; 0/37; format: functional; method in brief: as §2
Mus musculus [19] = experiment: Chemotherapeutic activity was evaluated by measuring number of survivors on day 30 / total number of mice at 12(mg/kg)/day, iv; 6/34; format: functional; method in brief: as §2
Mus musculus [20] = experiment: Chemotherapeutic activity was evaluated by measuring percent change in weight on day 8 at 10 mg/kg/day, iv; format: functional; method in brief: as §3
Mus musculus [21] = experiment: Chemotherapeutic activity was evaluated by measuring percent change in weight on day 8 at 11 mg/kg/day, iv; format: functional; method in brief: as §3
Mus musculus [22] = experiment: Chemotherapeutic activity was evaluated by measuring number of survivors on day 30 / total number of mice at 10 mg/kg/day, iv; 0/18; format: functional; method in brief: as §2
Mus musculus [23] = experiment: Chemotherapeutic activity was evaluated by measuring number of survivors on day 30 / total number of mice at 12(mg/kg)/day, sc; 3/36; format: functional
Mus musculus [24] = experiment: Chemotherapeutic activity was evaluated by measuring the percent increase in life span of female DBA2 mice intravenously inoculated with L1210 leukemia at 10 mg/kg/day, iv; format: functional; method in brief: as §2
Mus musculus [25] = experiment: Chemotherapeutic activity was evaluated by measuring percent change in weight on day 8 at 12(mg/kg)/day, sc; format: functional
Mus musculus [26] = experiment: Chemotherapeutic activity was evaluated by measuring percent change in weight on day 8 at 10 mg/kg/day, sc; format: functional; method in brief: as §1
Mus musculus [27] = experiment: Chemotherapeutic activity was evaluated by measuring the percent increase in life span of female DBA2 mice intravenously inoculated with L1210 leukemia at 11 mg/kg/day, iv; format: functional; method in brief: as §2
Mus musculus [28] = experiment: Chemotherapeutic activity was evaluated by measuring mean tumor diameter on day 8 at 11 mg/kg/day, iv
Mus musculus [29] = experiment: Percent increase in life span of female DBA2 mice subcutaneously inoculated with L1210 leukemia at 10 mg/kg/day, iv
Mus musculus [30] = experiment: Chemotherapeutic activity was evaluated by measuring mean tumor diameter on day 8 at 10 mg/kg/day, iv
Mus musculus [31] = experiment: Chemotherapeutic activity was evaluated by measuring number of survivors on day 30 / total number of mice at 11 mg/kg/day, sc; 3/37; format: functional
Mus musculus [32] = experiment: Percent increase in life span of female DBA2 mice subcutaneously inoculated with L1210 leukemia at 11 mg/kg/day, iv
Mus musculus [33] = experiment: Chemotherapeutic activity was evaluated by measuring mean tumor diameter on day 12 at 11 mg/kg/day, iv
Mus musculus [34] = experiment: Chemotherapeutic activity was evaluated by measuring the percent increase in life span of female DBA2 mice intravenously inoculated with L1210 leukemia at 12(mg/kg)/day, iv; format: functional; method in brief: as §2
Mus musculus [35] = experiment: Chemotherapeutic activity was evaluated by measuring number of survivors on day 30 / total number of mice at 10 mg/kg/day, sc; 0/58; format: functional

COc1cccc2c1C(=O)c1c(O)c3c(c(O)c1C2=O)C[C@@](O)(C(C)=O)C[C@@H]3O[C@H]1C[C@H](NC(=O)[C@H](C)N)[C@H](O)[C@H](C)O1
Weight change (Mus musculus [1]): -5.9% | Survivors (Mus musculus [2]): 0 | Survivors (Mus musculus [3]): 0 | Increase in life-span (Mus musculus [4]): 14% | Increase in life-span (Mus musculus [5]): 37% | Diameter (Mus musculus [6]): 0 mm | Diameter (Mus musculus [7]): 1.3 mm | Weight change (Mus musculus [8]): -4.4% | Increase in life-span (Mus musculus [9]): 61% | Survivors (Mus musculus [10]): 0 | Diameter (Mus musculus [11]): 4.2 mm | Weight change (Mus musculus [12]): -8.5%

COc1cccc2c1C(=O)c1c(O)c3c(c(O)c1C2=O)C[C@@](O)(C(C)=O)C[C@@H]3O[C@H]1C[C@H](N)[C@H](O)[C@H](C)O1 [DAUNORUBICIN]
Weight change (Mus musculus [13]): -8.4% | Diameter (Mus musculus [14]): 4.1 mm | Increase in life-span (Mus musculus [15]): 83% | Weight change (Mus musculus [16]): -5.9% | Diameter (Mus musculus [17]): 2 mm | Survivors (Mus musculus [18]): 0 | Survivors (Mus musculus [19]): 6 | Weight change (Mus musculus [20]): -1.1% | Weight change (Mus musculus [21]): -3.2% | Survivors (Mus musculus [22]): 0 | Survivors (Mus musculus [23]): 3 | Increase in life-span (Mus musculus [24]): 42% | Weight change (Mus musculus [25]): -6.3% | Weight change (Mus musculus [26]): -4.3% | Increase in life-span (Mus musculus [27]): 66% | Diameter (Mus musculus [28]): 0.4 mm | Increase in life-span (Mus musculus [29]): 65% | Diameter (Mus musculus [30]): 0.3 mm | Survivors (Mus musculus [31]): 3 | Increase in life-span (Mus musculus [32]): 67% | Diameter (Mus musculus [33]): 2.9 mm | Increase in life-span (Mus musculus [34]): 123% | Survivors (Mus musculus [35]): 0
